These results are taken from ChEMBL document CHEMBL1240369, “Antiviral efficacy of the novel compound BIT225 against HIV-1 release from human macrophages” (Antimicrob Agents Chemother, 2010).

This experiment concerns the target Protease (Human immunodeficiency virus 1) (UniProt Q9YQ12). The experiment can be described thus: Inhibition of HIV1 protease assessed as substrate cleavage by cell free assay. Put shortly:
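Cell-free fluorometric protease assay: compound (1–100 μM) was premixed with 2 μM quenched HIV-1 protease substrate 1. Background fluorescence (ex 340/em 490 nm) was read every 5 s for 5 min. HIV-1 protease was then added at 1.5% and cleavage followed for a further 5 min. LPV and EFV served as controls.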

The structures appear in SMILES notation. Calls of active or inactive are those of the source. The calls are words filed in the database; no cut-off is given here.

Sequence of Protease (Human immunodeficiency virus 1) (Q9YQ12 as listed by the source): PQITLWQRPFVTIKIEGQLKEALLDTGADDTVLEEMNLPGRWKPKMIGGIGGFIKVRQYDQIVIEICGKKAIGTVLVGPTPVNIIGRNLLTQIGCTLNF

For the compound `Cc1cccc(C)c1OCC(=O)N[C@@H](Cc1ccccc1)[C@@H](O)C[C@H](Cc1ccccc1)NC(=O)[C@H](C(C)C)N1CCCNC1=O`, the result was Active.

Consider `O=C1Nc2ccc(Cl)cc2[C@@](C#CC2CC2)(C(F)(F)F)O1`, for which the outcome was inactive.
